Results gathered from unrelated publications.
Each line is one published result; the experiments were not run side by side.
Target: Discoidin domain-containing receptor 2 (DDR2, Homo sapiens, UniProt Q16832)
Residues used in one study (Q16832 22-855): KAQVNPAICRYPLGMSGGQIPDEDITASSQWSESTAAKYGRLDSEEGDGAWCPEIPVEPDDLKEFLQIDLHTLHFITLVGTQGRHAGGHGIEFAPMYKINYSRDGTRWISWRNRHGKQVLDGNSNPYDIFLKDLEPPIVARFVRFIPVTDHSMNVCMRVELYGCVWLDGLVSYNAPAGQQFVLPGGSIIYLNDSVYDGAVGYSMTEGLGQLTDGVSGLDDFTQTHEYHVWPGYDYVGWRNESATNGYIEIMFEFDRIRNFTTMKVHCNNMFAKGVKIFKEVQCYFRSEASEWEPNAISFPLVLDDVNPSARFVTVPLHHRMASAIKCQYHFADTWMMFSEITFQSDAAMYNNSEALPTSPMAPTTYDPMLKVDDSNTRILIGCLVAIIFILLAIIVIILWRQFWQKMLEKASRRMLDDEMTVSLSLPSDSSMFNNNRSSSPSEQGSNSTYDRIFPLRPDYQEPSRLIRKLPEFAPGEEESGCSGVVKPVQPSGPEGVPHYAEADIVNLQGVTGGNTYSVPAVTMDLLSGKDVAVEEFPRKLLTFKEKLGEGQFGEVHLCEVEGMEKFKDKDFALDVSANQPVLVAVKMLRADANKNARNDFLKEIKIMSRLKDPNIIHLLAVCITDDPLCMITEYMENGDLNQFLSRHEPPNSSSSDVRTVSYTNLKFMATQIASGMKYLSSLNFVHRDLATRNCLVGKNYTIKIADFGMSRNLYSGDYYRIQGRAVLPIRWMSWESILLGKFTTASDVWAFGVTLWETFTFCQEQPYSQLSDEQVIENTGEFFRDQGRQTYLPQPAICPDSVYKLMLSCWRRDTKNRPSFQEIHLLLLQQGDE

CC/C(=N\NC(=O)NCc1cccc(O)c1)c1ccc(O)c(C)c1O gave an inhibition of 0.1% (enzyme activity; inhibitor; 0.1 µM).
COc1cc(/C=C/C(=O)CC(=O)/C=C/c2ccc(O)c(OC)c2)ccc1O gave an activity vs control of 109% (enzyme activity; inhibitor; 1 µM).
CCN(CC)CCNC(=O)c1c(C)[nH]c(/C=C2\C(=O)Nc3ccc(F)cc32)c1C has a remaining activity of 103% (enzyme activity; inhibitor; 1 µM).
The remaining signal of Cc1ccc(Nc2nccc(N(C)c3ccc4c(C)n(C)nc4c3)n2)cc1S(N)(=O)=O is reported as 36.2% (cell-free assay; 0.5 µM).
For Nc1ncnc2occ(-c3ccc(NC(=O)Nc4cc(C(F)(F)F)ccc4F)cc3)c12, the remaining signal was 1.4% (cell-free assay; 20 µM).
CNC(=O)Nc1ccc2c(c1)CC[C@@]21OC(=O)N(CC(=O)N(Cc2ccc(F)cc2)[C@@H](C)C(F)(F)F)C1=O has a remaining binding of 75% (cell-free assay; competition with immobilised ligand; 1 µM).
With Cc1cc(NC(=O)c2cccc3cc(-c4cccc5[nH]nc(N)c45)ccc23)ccc1F the activity vs control was 60% (enzyme activity; inhibitor; 0.1 µM).
For CS(=O)(=O)N1CCCC(NC(=O)[C@H](CCC2CCCCC2)NC(=O)c2ccc(CNC(=O)c3cnc4ccccn34)cc2)C1 (stereo partly drawn), the remaining binding was 0% (cell-free assay; competition with immobilised ligand; 0.1 µM).
With CC(C)(C)c1nc2c(s1)c1nc(N)ncc1c1ccc(NS(=O)(=O)c3c(F)cccc3F)c(F)c12 the remaining activity was 69% (enzyme activity; inhibitor; radiometric; 1 µM).
For CCN(CC)CCNC(=O)c1c(C)[nH]c(/C=C2\C(=O)Nc3ccc(F)cc32)c1C, the inhibition was -8% (enzyme activity; inhibitor; 0.3 µM).
The remaining activity of O=C(Nc1cnn(-c2csc(C(=O)NC3COC3)c2)c1)Nc1ccccc1Cl is reported as 99.8% (enzyme activity; inhibitor; 5 µM).
With CNC(=O)c1cc2c(Oc3ccc(NC(=O)C4(C(=O)Nc5ccc(F)cc5)CC4)cc3)ccnc2cc1OC the inhibition was 104% (enzyme activity; inhibitor; radiometric; 1 µM).
For Cc1cnc(NC2CCOCC2)nc1-n1cnc(C(=O)NC(CN)c2cc(F)cc(Cl)c2)c1 (stereo not drawn), the remaining activity was 102% (enzyme activity; inhibitor; radiometric; 1 µM).
With N#CCCc1ccc2c(c1)-c1[nH]c3ccc([N+](=O)[O-])cc3c1CC(=O)N2 the remaining signal was 105% (cell-free assay; 0.5 µM).
CN(C)c1ncnc(-c2ccc3nc(Nc4cc(CN5CCN(C(=O)CC(F)(F)F)CC5)ccn4)[nH]c3c2)c1Cl gave a remaining binding of 71% (cell-free assay; competition with immobilised ligand; 1 µM).
For Cc1ccc(C(=O)Nc2ccc(CN3CCN(C)CC3)c(C(F)(F)F)c2)cc1C#Cc1cnc2cccnn12, the remaining signal was 0.3% (cell-free assay; 23.5 nM).
For CO[C@H]1CC[C@H](CNc2ccc(S(=O)(=O)NC(=O)c3ccc(N4CCN(CC5=C(c6ccc(Cl)cc6)CC(C)(C)CC5)CC4)cc3Oc3cnc4[nH]ccc4c3)cc2[N+](=O)[O-])CC1, the remaining binding was 100% (cell-free assay; competition with immobilised ligand; 1 µM).
With CNC(=O)c1cc(Oc2ccc(NC(=O)Nc3ccc(Cl)c(C(F)(F)F)c3)cc2)ccn1 the inhibition was 111% (enzyme activity; inhibitor; 10 µM).
With O=C(NC[C@@H]1[C@H]2CN(C(=O)OCc3cc(C(F)(F)F)cc(C(F)(F)F)c3)C[C@@H]12)c1ccc2[nH]nnc2c1 the remaining binding was 82% (cell-free assay; competition with immobilised ligand; 1 µM).
Cc1[nH]c(/C=C2\C(=O)Nc3ccc(F)cc32)c(C)c1C(=O)N[C@H]1CCN(C(=O)N(C)C)C1 has a remaining activity of 107% (enzyme activity; inhibitor; 1 µM).
The remaining binding of O=C(NCc1ncc(C(F)(F)F)cc1Cl)c1ccc2c(c1)C1(CCS(=O)(=O)CC1)[C@H](C1CC1)N2S(=O)(=O)c1ccc(F)cc1 is reported as 78% (cell-free assay; competition with immobilised ligand; 1 µM).
With CCN(CC)c1ccc(C2=NNC(=O)CC2C)cc1[N+](=O)[O-] (stereo not drawn) the remaining activity was 100% (enzyme activity; inhibitor; 10 µM).
Cc1noc([C@H]2C[C@@H](c3ccc(C(F)(F)F)cc3)CN(C(=O)N3CCS(=O)(=O)C3)C2)n1 has a remaining binding of 74% (cell-free assay; competition with immobilised ligand; 1 µM).
The remaining activity of CC(C)(O)[C@H]1CC[C@H](Nc2ccc3ncc(-c4cccc(C(F)(F)F)c4)n3n2)CC1 is reported as 49.5% (enzyme activity; inhibitor; 1 µM).
